pIC50: −log10 of the molar value.
How the values were obtained:
[1] = biological target: Hepatocyte growth factor receptor (Homo sapiens, UniProt P08581); assay: Inhibition of c-Met (unknown origin) using poly (Glu, Tyr) 4:1 as substrate after 30 mins by HTRF assay
[2] = Potency index, ratio of foretinib IC50 to compound IC50 for human H460 cells; type: functional
[3] = biological target: Vascular endothelial growth factor receptor 2 (Homo sapiens, UniProt P35968); assay: Inhibition of VEGFR-2 (unknown origin) using poly (Glu, Tyr) 4:1 as substrate after 30 mins by HTRF assay
Summary of the method: (§1)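 Purified kinase protein added to start the reaction on preloaded poly(Glu,Tyr) 4:1 substrate at 20 µg/mL. ATP 10 mM solution in HEPES 50 mM pH 7.0 buffer with DTT, MgCl₂, MnCl₂ and 0.1% NaN₃. Compounds added in 1% DMSO. Reaction run 30 min at 25°C, stopped with Streptavidin-XL665 plus Tk antibody cryptate, read at 320/615 nm. Percent inhibition taken against enzyme-free and full-enzyme controls; IC50 from inhibition curves.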

A549 [4] = assay: Cytotoxicity against human A549 cells after 72 hrs by MTT assay; details: A549, 72 h
NCI-H460 = assay: Cytotoxicity against human H460 cells after 72 hrs by MTT assay; type: functional, cell-based; details: NCI-H460, 72 h
Summary of the method: (§2)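 Cells grown in MEM with 10% FBS. About 4 × 10³ cells per well, incubated 24 h at 37°C in 5% CO₂. Compound added at the indicated final concentrations, then 72 h culture. MTT at […] final for 4 h at 37°C. Three independent experiments; IC50 reported as mean.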

HT-29 [5] = assay: Cytotoxicity against human HT-29 cells after 72 hrs by MTT assay; details: HT-29, 72 h
U-87 MG [6] = assay: Potency index, ratio of foretinib IC50 to compound IC50 for human U87MG cells; type: functional, U-87MG ATCC
[7] = biological target: Mast/stem cell growth factor receptor Kit (Homo sapiens, UniProt P10721); assay: Inhibition of c-Kit (unknown origin) using poly (Glu, Tyr) 4:1 as substrate after 30 mins by HTRF assay; summary of the method: as §1
U-87 MG [8] = assay: Cytotoxicity against human U87MG cells after 72 hrs by MTT assay; type: functional, cell-based, U-87MG ATCC; summary of the method: as §2
A549 [9] = assay: Potency index, ratio of foretinib IC50 to compound IC50 for human A549 cells; type: functional
HT-29 [10] = assay: Potency index, ratio of foretinib IC50 to compound IC50 for human HT-29 cells; type: functional
[11] = biological target: Epidermal growth factor receptor (Homo sapiens, UniProt P00533); assay: Inhibition of EGFR (unknown origin) using poly (Glu, Tyr) 4:1 as substrate after 30 mins by HTRF assay; summary of the method: as §1
[12] = biological target: Platelet-derived growth factor receptor beta (Homo sapiens, UniProt P09619); assay: Inhibition of PDGFRbeta (unknown origin) using poly (Glu, Tyr) 4:1 as substrate after 30 mins by HTRF assay; summary of the method: as §1
[13] = biological target: T1, Receptor-type tyrosine-protein kinase FLT3 (Homo sapiens, UniProt P36888); assay: Inhibition of Flt-3 (unknown origin) using poly (Glu, Tyr) 4:1 as substrate after 30 mins by HTRF assay; summary of the method: as §1
T1 sequence (P36888 whole entry): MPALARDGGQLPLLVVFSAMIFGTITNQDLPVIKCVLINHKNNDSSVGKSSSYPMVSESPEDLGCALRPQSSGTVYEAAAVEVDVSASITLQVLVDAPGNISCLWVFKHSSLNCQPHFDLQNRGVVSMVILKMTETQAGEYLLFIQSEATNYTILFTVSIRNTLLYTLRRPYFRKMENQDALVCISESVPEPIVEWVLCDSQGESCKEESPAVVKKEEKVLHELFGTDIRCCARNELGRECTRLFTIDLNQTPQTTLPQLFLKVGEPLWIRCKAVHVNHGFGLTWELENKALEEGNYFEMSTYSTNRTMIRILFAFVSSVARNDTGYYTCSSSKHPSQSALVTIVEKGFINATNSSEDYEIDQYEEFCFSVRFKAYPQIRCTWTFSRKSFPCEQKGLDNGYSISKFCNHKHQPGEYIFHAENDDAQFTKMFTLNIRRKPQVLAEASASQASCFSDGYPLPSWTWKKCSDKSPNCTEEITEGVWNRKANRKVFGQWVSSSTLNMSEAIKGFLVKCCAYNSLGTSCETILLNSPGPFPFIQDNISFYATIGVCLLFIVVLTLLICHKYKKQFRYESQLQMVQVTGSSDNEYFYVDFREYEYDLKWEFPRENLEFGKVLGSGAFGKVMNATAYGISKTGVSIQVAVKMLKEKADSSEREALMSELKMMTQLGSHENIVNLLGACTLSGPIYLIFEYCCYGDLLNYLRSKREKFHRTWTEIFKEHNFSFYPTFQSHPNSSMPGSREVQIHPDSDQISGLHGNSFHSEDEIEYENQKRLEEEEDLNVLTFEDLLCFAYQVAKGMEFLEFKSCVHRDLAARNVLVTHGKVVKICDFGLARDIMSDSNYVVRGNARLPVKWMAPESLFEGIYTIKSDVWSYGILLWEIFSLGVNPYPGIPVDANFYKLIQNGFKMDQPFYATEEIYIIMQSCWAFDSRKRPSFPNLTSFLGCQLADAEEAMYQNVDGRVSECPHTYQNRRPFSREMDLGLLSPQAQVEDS

Hepatocyte growth factor receptor, sequence (P08581 whole entry): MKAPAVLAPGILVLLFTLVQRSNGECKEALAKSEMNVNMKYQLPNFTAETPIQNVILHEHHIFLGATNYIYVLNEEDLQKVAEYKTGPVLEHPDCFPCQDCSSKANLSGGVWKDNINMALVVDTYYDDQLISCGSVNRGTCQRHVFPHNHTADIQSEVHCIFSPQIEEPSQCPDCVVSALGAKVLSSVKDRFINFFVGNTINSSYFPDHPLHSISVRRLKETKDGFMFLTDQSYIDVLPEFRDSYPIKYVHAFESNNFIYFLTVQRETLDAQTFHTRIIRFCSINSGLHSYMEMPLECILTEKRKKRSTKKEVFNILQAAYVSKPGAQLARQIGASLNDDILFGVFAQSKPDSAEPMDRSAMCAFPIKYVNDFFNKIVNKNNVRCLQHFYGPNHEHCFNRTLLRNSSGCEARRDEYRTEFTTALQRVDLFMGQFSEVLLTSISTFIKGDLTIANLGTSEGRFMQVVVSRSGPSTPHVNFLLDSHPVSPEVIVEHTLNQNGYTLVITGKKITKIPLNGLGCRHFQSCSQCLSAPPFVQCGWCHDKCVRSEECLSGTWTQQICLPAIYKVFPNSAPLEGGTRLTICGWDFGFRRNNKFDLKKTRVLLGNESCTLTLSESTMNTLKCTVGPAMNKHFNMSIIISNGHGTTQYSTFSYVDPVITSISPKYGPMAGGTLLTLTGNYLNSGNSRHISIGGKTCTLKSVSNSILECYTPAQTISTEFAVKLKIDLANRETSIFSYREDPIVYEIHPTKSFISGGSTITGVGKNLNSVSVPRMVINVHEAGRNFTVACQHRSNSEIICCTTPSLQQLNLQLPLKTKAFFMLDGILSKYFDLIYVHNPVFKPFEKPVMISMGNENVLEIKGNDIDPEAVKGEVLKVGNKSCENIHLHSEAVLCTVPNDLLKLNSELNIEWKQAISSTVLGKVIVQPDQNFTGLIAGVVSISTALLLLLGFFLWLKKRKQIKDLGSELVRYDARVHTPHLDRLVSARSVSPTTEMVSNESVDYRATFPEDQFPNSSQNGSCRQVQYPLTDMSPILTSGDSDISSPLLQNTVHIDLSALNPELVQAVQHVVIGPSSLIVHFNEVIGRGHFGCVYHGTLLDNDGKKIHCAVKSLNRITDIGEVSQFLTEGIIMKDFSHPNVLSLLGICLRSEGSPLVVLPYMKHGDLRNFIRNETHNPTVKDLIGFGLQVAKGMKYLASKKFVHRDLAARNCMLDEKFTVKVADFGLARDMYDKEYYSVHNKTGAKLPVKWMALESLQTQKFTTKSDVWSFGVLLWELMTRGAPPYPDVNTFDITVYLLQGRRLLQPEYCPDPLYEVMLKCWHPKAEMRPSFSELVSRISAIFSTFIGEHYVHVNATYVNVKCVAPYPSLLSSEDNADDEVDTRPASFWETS
Mast/stem cell growth factor receptor Kit, sequence (P10721 whole entry): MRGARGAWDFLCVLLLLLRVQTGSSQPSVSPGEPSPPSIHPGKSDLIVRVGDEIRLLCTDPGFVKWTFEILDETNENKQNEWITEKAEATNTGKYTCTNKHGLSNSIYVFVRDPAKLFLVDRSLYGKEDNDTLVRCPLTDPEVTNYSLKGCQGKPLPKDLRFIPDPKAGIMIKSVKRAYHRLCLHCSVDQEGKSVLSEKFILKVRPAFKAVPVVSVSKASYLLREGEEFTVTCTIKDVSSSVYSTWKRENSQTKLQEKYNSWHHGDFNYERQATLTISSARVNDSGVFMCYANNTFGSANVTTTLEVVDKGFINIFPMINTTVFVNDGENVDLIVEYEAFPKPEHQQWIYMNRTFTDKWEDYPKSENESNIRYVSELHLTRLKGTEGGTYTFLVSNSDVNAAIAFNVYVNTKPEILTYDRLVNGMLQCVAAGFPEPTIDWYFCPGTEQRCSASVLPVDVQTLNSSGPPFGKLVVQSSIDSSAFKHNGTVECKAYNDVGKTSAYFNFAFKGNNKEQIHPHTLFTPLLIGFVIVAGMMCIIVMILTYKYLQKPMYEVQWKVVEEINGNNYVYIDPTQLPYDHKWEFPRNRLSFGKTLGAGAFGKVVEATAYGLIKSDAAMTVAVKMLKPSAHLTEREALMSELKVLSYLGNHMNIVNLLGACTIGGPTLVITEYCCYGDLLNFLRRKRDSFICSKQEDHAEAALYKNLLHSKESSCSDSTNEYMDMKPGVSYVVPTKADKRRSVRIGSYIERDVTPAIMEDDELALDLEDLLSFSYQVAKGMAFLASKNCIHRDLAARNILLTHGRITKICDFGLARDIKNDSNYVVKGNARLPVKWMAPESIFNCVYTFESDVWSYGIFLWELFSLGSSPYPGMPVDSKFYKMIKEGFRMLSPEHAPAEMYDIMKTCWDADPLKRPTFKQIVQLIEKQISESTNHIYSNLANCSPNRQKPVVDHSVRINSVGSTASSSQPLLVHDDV
Epidermal growth factor receptor, sequence (P00533 whole entry): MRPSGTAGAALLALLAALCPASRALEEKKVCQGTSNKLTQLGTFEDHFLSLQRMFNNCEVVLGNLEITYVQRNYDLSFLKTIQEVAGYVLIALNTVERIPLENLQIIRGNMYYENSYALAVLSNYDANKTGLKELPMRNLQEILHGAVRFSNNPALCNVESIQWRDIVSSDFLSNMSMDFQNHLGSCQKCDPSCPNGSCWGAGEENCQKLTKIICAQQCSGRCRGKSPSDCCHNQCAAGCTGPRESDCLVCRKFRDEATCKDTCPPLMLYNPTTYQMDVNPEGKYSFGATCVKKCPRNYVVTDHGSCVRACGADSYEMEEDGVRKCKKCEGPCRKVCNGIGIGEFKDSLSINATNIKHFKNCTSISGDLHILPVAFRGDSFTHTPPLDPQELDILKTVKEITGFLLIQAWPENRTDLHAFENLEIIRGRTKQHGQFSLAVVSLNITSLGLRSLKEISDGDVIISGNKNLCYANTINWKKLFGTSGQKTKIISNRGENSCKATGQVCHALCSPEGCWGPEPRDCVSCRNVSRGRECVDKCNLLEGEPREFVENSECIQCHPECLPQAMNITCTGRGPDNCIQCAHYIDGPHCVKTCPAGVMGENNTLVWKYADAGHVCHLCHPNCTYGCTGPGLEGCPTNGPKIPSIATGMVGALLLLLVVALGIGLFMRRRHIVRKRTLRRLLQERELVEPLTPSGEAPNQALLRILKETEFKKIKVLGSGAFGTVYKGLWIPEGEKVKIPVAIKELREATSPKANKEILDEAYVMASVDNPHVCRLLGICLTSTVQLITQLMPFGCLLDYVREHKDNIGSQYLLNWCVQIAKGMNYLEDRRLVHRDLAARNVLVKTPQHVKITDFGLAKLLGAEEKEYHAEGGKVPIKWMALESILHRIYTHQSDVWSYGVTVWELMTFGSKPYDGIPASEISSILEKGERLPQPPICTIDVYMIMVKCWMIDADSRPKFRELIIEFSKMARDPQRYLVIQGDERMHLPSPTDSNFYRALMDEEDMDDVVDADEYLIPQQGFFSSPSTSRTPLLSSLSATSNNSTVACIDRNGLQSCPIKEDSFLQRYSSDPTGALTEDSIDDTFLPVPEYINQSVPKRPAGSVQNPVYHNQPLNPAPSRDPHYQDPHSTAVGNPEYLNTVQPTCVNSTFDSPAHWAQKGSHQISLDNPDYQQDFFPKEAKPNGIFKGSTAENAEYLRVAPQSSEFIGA
Vascular endothelial growth factor receptor 2, sequence (P35968 whole entry): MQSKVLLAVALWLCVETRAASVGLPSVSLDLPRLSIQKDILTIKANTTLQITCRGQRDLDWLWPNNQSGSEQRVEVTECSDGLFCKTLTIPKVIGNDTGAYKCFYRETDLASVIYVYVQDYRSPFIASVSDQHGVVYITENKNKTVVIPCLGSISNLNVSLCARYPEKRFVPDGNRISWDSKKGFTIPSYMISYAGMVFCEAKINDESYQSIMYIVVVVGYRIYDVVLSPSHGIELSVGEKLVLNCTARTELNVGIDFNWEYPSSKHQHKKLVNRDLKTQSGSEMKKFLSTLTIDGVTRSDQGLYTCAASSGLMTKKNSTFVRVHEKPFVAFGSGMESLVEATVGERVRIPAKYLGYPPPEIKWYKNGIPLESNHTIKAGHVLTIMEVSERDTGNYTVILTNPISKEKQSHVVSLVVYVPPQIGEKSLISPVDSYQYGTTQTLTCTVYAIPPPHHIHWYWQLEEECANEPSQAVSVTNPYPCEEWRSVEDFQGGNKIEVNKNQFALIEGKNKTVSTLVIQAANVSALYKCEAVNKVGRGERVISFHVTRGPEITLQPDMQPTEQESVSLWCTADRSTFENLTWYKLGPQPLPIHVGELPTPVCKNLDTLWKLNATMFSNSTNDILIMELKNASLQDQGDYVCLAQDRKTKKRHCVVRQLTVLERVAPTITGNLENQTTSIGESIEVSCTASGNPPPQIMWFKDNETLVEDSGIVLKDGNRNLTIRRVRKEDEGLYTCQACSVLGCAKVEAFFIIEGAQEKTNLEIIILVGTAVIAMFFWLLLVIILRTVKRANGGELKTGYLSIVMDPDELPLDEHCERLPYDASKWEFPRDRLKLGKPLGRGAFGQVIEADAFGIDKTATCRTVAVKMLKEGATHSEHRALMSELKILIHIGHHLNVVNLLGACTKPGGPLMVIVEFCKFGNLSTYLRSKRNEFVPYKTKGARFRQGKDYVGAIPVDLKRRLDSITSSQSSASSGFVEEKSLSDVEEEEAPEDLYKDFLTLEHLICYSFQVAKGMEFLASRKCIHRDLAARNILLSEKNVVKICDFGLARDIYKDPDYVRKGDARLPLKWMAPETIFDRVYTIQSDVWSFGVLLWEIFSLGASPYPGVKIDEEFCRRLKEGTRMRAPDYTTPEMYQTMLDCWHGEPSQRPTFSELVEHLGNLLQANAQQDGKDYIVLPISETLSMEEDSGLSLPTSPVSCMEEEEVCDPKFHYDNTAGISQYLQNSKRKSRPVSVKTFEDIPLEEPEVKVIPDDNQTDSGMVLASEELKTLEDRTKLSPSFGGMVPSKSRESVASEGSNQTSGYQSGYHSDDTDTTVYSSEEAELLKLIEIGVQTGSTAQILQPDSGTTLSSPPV

Row | SMILES | pIC50 [1] | also measured
1 | Cc1ccc(C)c(-n2nc(C(=O)Nc3ccc(Oc4ccnc5c4ccn5C)cc3)c(C)cc2=O)c1 | 7.38 | 
2 | Cc1ccc(C)c(-n2nc(C(=O)Nc3ccc(Oc4ccnc5[nH]ccc45)cc3)c(C)cc2=O)c1 | 7.47 | 
3 | Cc1cc(=O)n(-c2ccccc2C(F)(F)F)nc1C(=O)Nc1ccc(Oc2ccnc3c2ccn3C)cc1 | 7.33 | 
4 | Cc1cc(=O)n(-c2ccc(F)cc2)nc1C(=O)Nc1ccc(Oc2ccnc3c2ccn3C)cc1 | 8.04 | 
5 | Cc1cc(=O)n(-c2cccc(C(F)(F)F)c2)nc1C(=O)Nc1ccc(Oc2ccnc3[nH]ccc23)cc1 | 7.45 | 
6 | Cc1cc(=O)n(-c2ccccc2)nc1C(=O)Nc1ccc(Oc2ccnc3[nH]ccc23)cc1 | 7.74 | 
7 | Cc1cc(=O)n(-c2cccc(C(F)(F)F)c2)nc1C(=O)Nc1ccc(Oc2ccnc3c2ccn3C)c(F)c1 | 7.53 | pIC50 (A549 [4]): 6.21; pIC50 (NCI-H460): 6.28; pIC50 (HT-29 [5]): 6.44; pIC50 (U-87 MG [8]): 5.64
8 | Cc1cc(=O)n(-c2ccc(F)c(Cl)c2)nc1C(=O)Nc1ccc(Oc2ccnc3c2ccn3C)cc1 | 7.34 | 
9 | Cc1cc(=O)n(-c2ccccc2F)nc1C(=O)Nc1ccc(Oc2ccnc3c2ccn3C)cc1 | 7.84 | 
10 | COc1ccc(-n2nc(C(=O)Nc3ccc(Oc4ccnc5[nH]ccc45)cc3)c(C)cc2=O)cc1 | 7.33 | 
11 | Cc1cc(=O)n(-c2cccc(C(F)(F)F)c2)nc1C(=O)Nc1ccc(Oc2ccnc3c2ccn3C)cc1 | 7.49 | 
12 | Cc1cc(=O)n(-c2cccc(Br)c2)nc1C(=O)Nc1ccc(Oc2ccnc3c2ccn3C)cc1 | 7.98 | 
13 | Cc1cc(=O)n(-c2ccc(Cl)cc2Cl)nc1C(=O)Nc1ccc(Oc2ccnc3c2ccn3C)cc1 | 7.31 | 
14 | Cc1cc(=O)n(-c2cccc(F)c2)nc1C(=O)Nc1ccc(Oc2ccnc3c2ccn3C)cc1 | 7.82 | pIC50 (A549 [4]): 6.39; pIC50 (NCI-H460): 6.49; pIC50 (HT-29 [5]): 6.49; pIC50 (U-87 MG [8]): 5.05
15 | Cc1cc(=O)n(-c2ccc(Br)cc2F)nc1C(=O)Nc1ccc(Oc2ccnc3c2ccn3C)cc1 | 7.44 | 
16 | Cc1cc(=O)n(-c2ccc(F)cc2)nc1C(=O)Nc1ccc(Oc2ccnc3[nH]ccc23)cc1 | 8.07 | pIC50 (A549 [4]): 6.64; pIC50 (NCI-H460): 6.80; pIC50 (HT-29 [5]): 6.85; pIC50 (U-87 MG [8]): 5.26
17 | Cc1cc(=O)n(-c2ccccc2)nc1C(=O)Nc1ccc(Oc2ccnc3c2ccn3C)cc1 | 7.71 | 

Now from value to compound, other results behind:

Row | pIC50 [1] | SMILES | also measured
18 | 7.90 | Cc1cc(=O)n(-c2ccccc2F)nc1C(=O)Nc1ccc(Oc2ccnc3[nH]ccc23)cc1 | 
19 | 7.38 | Cc1cc(=O)n(-c2ccc(Br)cc2F)nc1C(=O)Nc1ccc(Oc2ccnc3[nH]ccc23)cc1 | 
20 | 8.97 | Cc1cc(=O)n(-c2ccc(F)cc2)nc1C(=O)Nc1ccc(Oc2ccnc3[nH]ccc23)c(F)c1 | Ratio IC50 [2]: 3.2; pIC50 [3]: 6.17; pIC50 (A549 [4]): 7.34; pIC50 (NCI-H460): 7.04; pIC50 (HT-29 [5]): 7.41; Ratio IC50 (U-87 MG [6]): 1.3; pIC50 [7]: 6.50; pIC50 (U-87 MG [8]): 6.12; Ratio IC50 (A549 [9]): 7.8; Ratio IC50 (HT-29 [10]): 6.4; pIC50 [11]: 6.14; pIC50 [12]: 8.49; pIC50 [13]: 8.88
21 | 7.93 | Cc1cc(=O)n(-c2cccc(F)c2)nc1C(=O)Nc1ccc(Oc2ccnc3[nH]ccc23)cc1 | pIC50 (A549 [4]): 6.38; pIC50 (NCI-H460): 6.72; pIC50 (HT-29 [5]): 6.68; pIC50 (U-87 MG [8]): 5.47
22 | 7.65 | Cc1cc(=O)n(-c2ccc(Cl)cc2Cl)nc1C(=O)Nc1ccc(Oc2ccnc3[nH]ccc23)c(F)c1 | 
23 | 7.99 | Cc1ccccc1-n1nc(C(=O)Nc2ccc(Oc3ccnc4[nH]ccc34)c(F)c2)c(C)cc1=O | 
24 | 7.40 | Cc1cc(=O)n(-c2ccccc2C(F)(F)F)nc1C(=O)Nc1ccc(Oc2ccnc3[nH]ccc23)cc1 | 
25 | 7.38 | Cc1cc(=O)n(-c2ccc(F)c(Cl)c2)nc1C(=O)Nc1ccc(Oc2ccnc3[nH]ccc23)cc1 | 
26 | 7.74 | Cc1cc(=O)n(-c2ccc(Br)cc2F)nc1C(=O)Nc1ccc(Oc2ccnc3[nH]ccc23)c(F)c1 | 
27 | 8.25 | Cc1cc(=O)n(-c2cccc(F)c2)nc1C(=O)Nc1ccc(Oc2ccnc3[nH]ccc23)c(F)c1 | 
28 | 8.30 | Cc1cc(=O)n(-c2ccccc2F)nc1C(=O)Nc1ccc(Oc2ccnc3[nH]ccc23)c(F)c1 | 
29 | 7.74 | COc1ccc(-n2nc(C(=O)Nc3ccc(Oc4ccnc5[nH]ccc45)c(F)c3)c(C)cc2=O)cc1 | 
30 | 7.72 | Cc1ccccc1-n1nc(C(=O)Nc2ccc(Oc3ccnc4[nH]ccc34)cc2)c(C)cc1=O | 
31 | 7.95 | Cc1cc(=O)n(-c2ccccc2C(F)(F)F)nc1C(=O)Nc1ccc(Oc2ccnc3[nH]ccc23)c(F)c1 | 
32 | 7.25 | Cc1cc(=O)n(-c2ccc(Cl)cc2Cl)nc1C(=O)Nc1ccc(Oc2ccnc3[nH]ccc23)cc1 | 
